Compound activity deposited in PubChem by several laboratories.
Efflux pump inh – inhibitors of Candida efflux pumps in yeast, primary screen, S. cerevisiae, Nile Red, multiplex; 330,000 tested, 0.44% active; S. cerevisiae Candida pump triplex; inhibition, % at 10 µM;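 active = plate passing quality check with inhibition over a set limit, or well fluorescence over plate mean plus 4 SD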;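 also: Nile Red retained in pooled yeast measured as flow cytometry median fluorescence; higher means more Nile Red kept so more efflux inhibition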
T cruzi repl – inhibitors of intracellular T. cruzi growth, primary screen, luminescence, NIH3T3 host cells | T. cruzi beta-gal in NIH3T3, 90 h | inhibition, % (concentration not given with the values) | 300,000 tested, 1.4% active;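 active = mean inhibition across valid replicates above about 55%, limit read from the data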;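 also: signal also drops with host cell toxicity which is not excluded here; higher percent means less beta-gal luminescence so fewer parasites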
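System: mouse NIH/3T3 fibroblasts infected with β-gal-expressing T. cruzi Tulahuen C4 / Input: NIH/3T3 cells, 5,000 per well / Buffer or medium: Low-serum DMEM with 2% FBS / Probe or stimulus: 5000 reporter trypomastigotes per well / Schedule: ≥90 h infection period, 3 h prior cell attachment / Measured by: GalScreen luminescence, 60 min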
HDAC3 inh – HDAC3 deacetylase inhibitors, primary screen, biochemical, fluorescence, cell-free homogeneous | AID 2718, 2010 | inhibition, % at 8.3 µM | recombinant HDAC3, fluorogenic peptide/trypsin coupled | 320,000 tested, 0.15% active; in the data active = inhibition above about 26%, passing the limit was not always enough
Target sequence (O15379 whole entry, looked up): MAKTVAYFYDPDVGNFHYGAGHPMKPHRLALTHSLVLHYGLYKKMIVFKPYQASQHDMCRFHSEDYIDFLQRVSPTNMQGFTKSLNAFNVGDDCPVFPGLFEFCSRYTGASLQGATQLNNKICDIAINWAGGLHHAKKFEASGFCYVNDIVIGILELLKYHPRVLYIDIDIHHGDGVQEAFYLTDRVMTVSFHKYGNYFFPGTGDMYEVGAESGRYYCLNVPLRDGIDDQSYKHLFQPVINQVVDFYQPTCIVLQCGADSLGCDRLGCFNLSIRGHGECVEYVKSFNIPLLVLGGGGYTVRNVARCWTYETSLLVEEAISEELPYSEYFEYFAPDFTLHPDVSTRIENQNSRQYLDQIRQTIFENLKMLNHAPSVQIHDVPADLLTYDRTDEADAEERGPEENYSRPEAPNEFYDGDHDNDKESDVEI
PolyA inhibitor – polyadenylation inhibitors in yeast reporter cells, primary screen, luminescence, S. cerevisiae. S. cerevisiae SKY197-pL101 polyadenylation reporter, beta-gal luminescence; efflux-impaired pdr1/pdr3 knockout yeast; score 100 = 6 SD above DMSO. activity score, % at 12 µM. 300,000 tested, 0.02% active;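 active = lowest replicate activity score at least 50, where 100 means six control SD above control mean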;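 also: yeast exposed to compound for 9 h at 30 °C; higher score means more reporter readthrough which indicates perturbed polyadenylation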
AI-2 QS modul – Vibrio harveyi AI-2 quorum sensing modulators, primary screen, JMH597 strain, luminescence/OD600 ratio; Vibrio harveyi JMH597 AI-2 luminescence/OD600 ratio, 9 h; active compounds read low; strain lacks LuxN and CqsS sensors; 0 = neutral-control median; activity change, % at 7.5 µM; 300,000 tested, 0.4% active; AID 2094, 2009; in the data active = activity change below about -75%, passing the limit was not always enough;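 also: luminescence divided by OD600 gain over 9 h not by final OD600 alone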
Of the large screens only hits and unclear results are named; the others gave an inactive call. In the library only some 2.2% were active in any assay of this set; here they are far more common.

CCOC(=O)Cn1nnc(-c2cc(OC)c(OC)c(OC)c2)n1	none
COc1ccccc1C(=O)NC(=S)Nc1ccc(N2CCCC2)cc1	T cruzi repl 55.9
N#Cc1ccccc1Cn1cc(/C=N/Nc2ccc([N+](=O)[O-])cn2)c2ccccc21	T cruzi repl 64
O=C(CSc1ncc(-c2ccccc2)n1C1CCCC1)N1CCc2ccccc21	T cruzi repl 64
O=C(O)c1ccc(N/N=C/c2ccc(-c3ccc(Br)cc3)o2)cc1	AI-2 QS modul -96
Cc1c(/C=N\NC(=O)C2COc3ccc(C(C)(C)C)cc3O2)c2ccccc2n1C (stereo not drawn)	T cruzi repl 66
Cc1ccc(OCC(O)CNCc2ccc(F)cc2)cc1 (stereo not drawn)	T cruzi repl 56
COCc1nnc(NC(=O)c2ccc(S(=O)(=O)N3CCCc4ccccc43)cc2)o1	none
Cc1ccc(N2C(=O)C3CC(c4ccccc4)=C4C5C=CC(C6C(=O)N(c7ccc(C)cc7C)C(=O)C56)C4C3C2=O)c(C)c1 (stereo not drawn)	T cruzi repl 59
Cc1ccc(NC(=O)c2ccc(OC(F)(F)F)cc2)cc1S(=O)(=O)N(C)C	none
COc1ccc(-c2nc(SC)n(C)c(=O)c2C#N)cc1OC	none
O=C(CNC(=O)c1sc2ccccc2c1Cl)Nc1ccccc1F	none
CCc1nnc(NC(=O)c2ccc(OC)cc2OC)s1	none
O=C(CN1C(=O)c2ccccc2C1=O)Nc1ccccc1	none
COC(=O)c1sccc1NC(=O)c1cc(-c2ccc(C)cc2C)nc2ccccc12	none (no result: T cruzi repl)
COc1ccc(/C=N\NC(=O)C2CCCC2)cc1Br	none
COc1ccccc1N=Cc1nc(-c2ccccc2)oc1OC(C)=O	none
Cc1c(C)n(CCCN(C)C)c2ncnc(Nc3ccccc3)c12	T cruzi repl inconclusive
Cn1ncc(Cl)c1C(=O)N1CCN(S(=O)(=O)c2ccc(Cl)s2)CC1	none
CC(C)CCSc1nc(N2CCOCC2)c2c(c1C#N)CC(C)(C)OC2	T cruzi repl 67
COc1ccc(-c2nc3ccc(C)cn3c2NCc2ccccc2)cc1SC1CCCCC1	T cruzi repl 62.6
Cc1c(C(=O)Nc2ccc(Cl)cc2)c2ccccn2c1C(=O)c1ccc([N+](=O)[O-])cc1	T cruzi repl 65.5
Cc1c(C#N)c(N=CN(C)C)c(C(=O)c2ccc(Br)cc2)n1-c1ccc(Cl)cc1	T cruzi repl 57.2 (no result: AI-2 QS modul)
COc1cc2c(C(=O)N3CCN(c4ccccc4F)CC3)cn(C)c(=O)c2cc1OC	HDAC3 inh 44.5
CCCC(=O)NC(c1ccc(C)cc1)c1ccc2cccnc2c1O (stereo not drawn)	T cruzi repl 72.2
CCC(C)(C#CCN1CCCCC1)OCCC#N (stereo not drawn)	none
COC(=O)c1cc2ccsc2n1CC(=O)N(C)c1ccccc1	none
C=C1C(O)[C@@H]2O[C@]3(CC[C@H](/C=C/C(C)[C@@H]4CC(C)=CC5(O[C@H](C[C@@](C)(O)CO)CCC5O)O4)O3)CC[C@H]2O[C@@H]1C(O)CC(C)[C@H]1OC2(CCCCO2)CCC1C (stereo partly drawn)	none (no result: T cruzi repl, PolyA inhibitor, AI-2 QS modul)
O=C(/C=C/c1cccs1)Nc1ccc(Br)cn1	none
N[C@@H](Cc1ccccc1)C(=O)N1CCC(C(=O)N[C@@H](Cc2c[nH]c3ccccc23)C(=O)O)CC1	none
CCN(CC)CC(=O)Nc1ccccc1SCC(=O)Nc1ccsc1C(=O)OC	none
Cn1c(-c2cccc([N+](=O)[O-])c2)cnc1NCc1ccc(C#N)cc1	none
CC(C)C(NC(=O)C12CC3CC(CC(C3)C1)C2)C(=O)N/N=C/C1=C(N2CCOCC2)C(=C\c2cccc([N+](=O)[O-])c2)/CC1 (stereo not drawn)	T cruzi repl 56.4
COC(=O)c1ccsc1NC(=O)CN1CCN(Cc2ccc3c(c2)OCO3)CC1	none
Cc1c2c(n3c(nc4ccccc43)c1C#N)N(CCN(C)C)CC2	T cruzi repl 70
CC(C)CC(Nc1ncnc2scc(-c3ccccc3)c12)C(=O)O (stereo not drawn)	PolyA inhibitor 60.4
CC(C)C(Nc1ncnc2c1oc1ccccc12)C(=O)O (stereo not drawn)	T cruzi repl 76.9
CCN1CCN(c2cc(C)c3cc(NC(=S)N4CCN(c5ccccc5)CC4)ccc3n2)CC1	T cruzi repl 58.0
Cc1cccc(CN2CCCC(C(=O)N3CCc4ccccc4C3)C2)c1 (stereo not drawn)	T cruzi repl 55
CCOC(=O)c1sc2nc(N3CCOCC3)c3c(c2c1N)CCCC3	none
CCCCn1c(N)c(N(CC(C)C)C(=O)COC(=O)Cc2c(C)nc3ccccc3c2C)c(=O)[nH]c1=O	none
COc1ccc(N2CCN(C(=O)CSc3nc(C)cs3)CC2)cc1	none
COc1ccc(/C(C)=N/NC(=O)c2ccc(NS(=O)(=O)c3cccs3)cc2)cc1	none
CCCCCCC(=O)N(O)C1CC(=O)N(c2ccc(C)cc2)C1=O (stereo not drawn)	HDAC3 inh inconclusive
Cc1ccc(C(=O)N(C)c2ccc(OCC(=O)N3c4ccc(C)cc4C4CN(C)CCC43)cc2)cc1 (stereo not drawn)	T cruzi repl 67.6
O=C(CN1CCC(C(O)(c2ccccc2)c2ccccc2)CC1)Nc1cc(Cl)ccc1Cl	T cruzi repl 54.8
CCCc1nn2c(=O)cc(CSCC(=O)Nc3ccccc3)nc2s1	none
COc1ccc(C2C(C(C)=O)=C(C)N=c3s/c(=C\c4ccco4)c(=O)n32)c(OC)c1 (stereo not drawn)	none
O=C(Nc1ccccc1F)N1CCc2ccccc2C1	none
CCCC(=O)n1nc(-c2ccco2)nc1N	HDAC3 inh 40.3
COc1ccc(-c2nnc(NC(=O)c3ccc(S(=O)(=O)N4CCCc5ccccc54)cc3)o2)cc1	T cruzi repl 63
Cc1cc(/C=N/n2c(COc3ccccc3C)nc3ccccc3c2=O)c(O)c([N+](=O)[O-])c1	T cruzi repl 66.6
NS(=O)(=O)c1ccc(N/N=C/c2cn(-c3ccccc3)nc2-c2cccs2)c([N+](=O)[O-])c1	T cruzi repl 67.4
CCOc1ccc(NS(=O)(=O)c2ccc(C(=O)NCC(c3ccc(OC)cc3)N3CCOCC3)cc2)cc1 (stereo not drawn)	none
Cc1cc(C(=O)CN2CCC(C)CC2)c(C)n1-c1ccccc1F	T cruzi repl 57.1
CN(C)CCN(C(=O)c1ccc2c(c1)OCCO2)c1nc2ccc(Cl)cc2s1	T cruzi repl 56.7, PolyA inhibitor inconclusive
O=C(Nc1cccnc1)OCc1ccccc1	none
CCOc1ccc(NC(=O)CN(C)C(=O)CCCc2nc3ccccc3c(=O)[nH]2)cc1OCC	none
CC1CCN(S(=O)(=O)c2ccc(NC(=O)CN3CCN(C)CC3)cc2)CC1	T cruzi repl 59.1
